From paper PMC7442691 (Nature chemical biology, 2020)

Assays:
FKBP12^F36V-Pin1 = assay: dTAG degradation of FKBP12F36V-Pin1 by immunoblot; type: cell-based, human; details: for rescue of dTAG-13 degradation by pretreatment: 2 h pretreatment, then 5 h dTAG-13 500 nM
[1] = system: PATU-8988T C1 (Pin1 WT) and C2 (Pin1 KO); assay: Cell viability, dose series in 2D monolayer, C1 vs C2; type: cell-based, human; details: juglone 4 days, KPT-6566 3 days
[2] = system: phospho-CDK1 Tyr15, c-Myc, β-Catenin, NFkB p65; assay: Inhibitor effects on Pin1 downstream signaling; type: cell-based, human; details: C2 + FKBP12F36V-Pin1 cells, 5 h
In short: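 Cells seeded at 100,000 per 6-well well, treated next day with DMSO, test compound, dTAG-13 or Dox, then lysed in RIPA with protease/phosphatase inhibitors for western blotting. For fractionation, 2 million cells per 10 cm plate were treated 5.5 h, trypsinised and split by nuclear/cytoplasmic extraction kit. For Wnt3a arms, cells had 4 h compound, then Wnt3a (50 ng/mL) for 4 more hours.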

[3] = system: PATU-8988T cells (parental, C1, C2 and transduced C2); assay: Cell viability, growth over time in 2D-adherent monolayer; type: cell-based, human
In short: (§1)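 Cells seeded at 100 per well in 96-well plates, one plate per time point, and dosed the day after plating with DMSO, test compound or dTAG-13 at 37°C, 5% CO2. Medium and compound were renewed every 48 h, with Dox 100 ng/mL added for inducible C2 cells. CellTiter-Glo luminescence was normalised to a Day 0 plate read before dosing. At least n = 3 biological replicates.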

[4] = system: PATU-8988T FKBP12^F36V-KRAS^G12V; KRAS^−/− clone; assay: Viability with FKBP12F36V-KRASG12V degradation, 4 days; type: cell-based, human; details: 4-day treatment; dTAG-13 100 nM, BJP-06-005-3 5 μM
In short: as §1

Pin1 = Pin1 (Homo sapiens, UniProt Q13526); assay: Cellular target engagement, live cell competition with BJP-DTB; type: cell-based; details: PATU-8988T cells, 5 h treatment
Chain of Pin1 (Q13526 whole entry): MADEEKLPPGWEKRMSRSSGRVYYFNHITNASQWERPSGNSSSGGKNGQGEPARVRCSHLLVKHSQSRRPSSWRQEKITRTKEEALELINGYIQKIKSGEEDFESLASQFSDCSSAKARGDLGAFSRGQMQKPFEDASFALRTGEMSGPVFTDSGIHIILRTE
In short: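 PATU-8988T, PC3 or MDA-MB-468 cells (2.5 million per 10 cm plate) were dosed next day with test compound, either as a concentration series for 5 h or at 5 μM over time. Cells were PBS-washed, scraped and lysed (HEPES pH 7.4, NP-40, TCEP, protease inhibitors). Lysate (500 μg protein) took desthiobiotin-tagged probe at 4°C, then streptavidin agarose for 1 h at 4°C. Washed beads were boiled in LDS for immunoblotting.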

[5] = C2 + FKBP12F36V-Pin1 cells, 5 h

**Q.** For CC(C)C[C@H](NC(=O)[C@H](CCc1ccccc1)NC(=O)CN1CCOCC1)C(=O)N[C@@H](Cc1ccccc1)C(=O)N[C@@H](CC(C)C)C(=O)[C@@]1(C)CO1 [carfilzomib], which “rescue of dTAG-13 degradation by pretreatment” value (FKBP12^F36V-Pin1) is on record?
**A.** degradation was rescued upon pretreatment

**Q.** How did the “anti-proliferative effects, C1 versus C2” value [1] turn out when O=C1C=CC(=O)c2c(O)cccc21 [juglone] was run?
**A.** identical anti-proliferative effects in C1 and C2

**Q.** What does the source list for CC[C@H](C(=O)N1CCCC[C@H]1C(=O)O[C@H](CCc1ccc(OC)c(OC)c1)c1ccccc1OCC(=O)NCCCCCCOc1cccc2c1C(=O)N(C1CCC(=O)NC1=O)C2=O)c1cc(OC)c(OC)c(OC)c1 (stereo partly drawn) [dTAG-13]?
**A.** time to degradation (FKBP12^F36V-Pin1; 500 nM dTAG-13): 2 to 4 h; concentration at which hook effect apparent (FKBP12^F36V-Pin1; [5]): 1 µM; concentration of maximal degradation (FKBP12^F36V-Pin1; [5]): 100 to 500 nM; phospho-CDK1 Tyr15 [2]: also increased phospho-CDK1 Tyr15; cell proliferation ([3]; C2 + FKBP12F36V-Pin1, 2.5 μM): not at 2.5 μM; cell proliferation ([3]; C2 + FKBP12F36V-Pin1, 100 or 500 nM): diminished cell proliferation after 6–8 days; cell viability [4]: modest viability effects

**Q.** With NS(=O)(=O)OC[C@@H]1C[C@@H](n2ccc3c(N[C@H]4CCc5ccccc54)ncnc32)C[C@@H]1O [MLN4924] as the compound, how does the “rescue of dTAG-13 degradation by pretreatment” value (FKBP12^F36V-Pin1) read?
**A.** degradation was rescued upon pretreatment

**Q.** How did the “anti-proliferative effects, C1 versus C2” value [1] turn out when CC(C)(C)c1ccc(S(=O)(=O)N=C2C=C(SCC(=O)O)C(=O)c3ccccc32)cc1 [KPT-6566] was run?
**A.** identical anti-proliferative effects in C1 and C2

**Q.** What about the “competition with BJP-DTB for cellular Pin1” value (Pin1) of the same compound?
**A.** unable to validate that KPT-6566 engages cellular Pin1
